According to ChEMBL document CHEMBL4725247, “Cytosolic delivery of peptidic STAT3 SH2 domain inhibitors” (Bioorg Med Chem, 2020):
The source made the active and inactive calls. No cut-off for these calls is given here. Where a SMILES comes first, the peptide text is derived from it. Bridges are numbered along the chain shown (N, C = ends). Roman numbers before positions name the chains, in order. [ ]: non-standard residue; d: D form. F2Pmp = N[C@@H](Cc1ccc(C(F)(F)P(=O)(O)O)cc1)C(=O)O; pY = N[C@@H](Cc1ccc(OP(=O)(O)O)cc1)C(=O)O; 2Nal = N[C@@H](Cc1ccc2ccccc2c1)C(=O)O; βAla = NCCC(=O)O

Tests used:
[1] = Stability of the compound in DMEM with 10% FBS (fetal bovine serum) at 150 uM measured at 24 hrs by reverse-phase HPLC assay
[2] = molecular target: Signal transducer and activator of transcription 3 (Homo sapiens) (UniProt P40763); assay: Inhibition of OSM-stimulated STAT3 activity in human U3A cell at 25 uM pretreated for 24 hrs followed by OSM stimulation and measured after 6 hrs by bright Glo-luciferase reporter gene assay
Sequence of Signal transducer and activator of transcription 3 (Homo sapiens) (P40763 whole entry): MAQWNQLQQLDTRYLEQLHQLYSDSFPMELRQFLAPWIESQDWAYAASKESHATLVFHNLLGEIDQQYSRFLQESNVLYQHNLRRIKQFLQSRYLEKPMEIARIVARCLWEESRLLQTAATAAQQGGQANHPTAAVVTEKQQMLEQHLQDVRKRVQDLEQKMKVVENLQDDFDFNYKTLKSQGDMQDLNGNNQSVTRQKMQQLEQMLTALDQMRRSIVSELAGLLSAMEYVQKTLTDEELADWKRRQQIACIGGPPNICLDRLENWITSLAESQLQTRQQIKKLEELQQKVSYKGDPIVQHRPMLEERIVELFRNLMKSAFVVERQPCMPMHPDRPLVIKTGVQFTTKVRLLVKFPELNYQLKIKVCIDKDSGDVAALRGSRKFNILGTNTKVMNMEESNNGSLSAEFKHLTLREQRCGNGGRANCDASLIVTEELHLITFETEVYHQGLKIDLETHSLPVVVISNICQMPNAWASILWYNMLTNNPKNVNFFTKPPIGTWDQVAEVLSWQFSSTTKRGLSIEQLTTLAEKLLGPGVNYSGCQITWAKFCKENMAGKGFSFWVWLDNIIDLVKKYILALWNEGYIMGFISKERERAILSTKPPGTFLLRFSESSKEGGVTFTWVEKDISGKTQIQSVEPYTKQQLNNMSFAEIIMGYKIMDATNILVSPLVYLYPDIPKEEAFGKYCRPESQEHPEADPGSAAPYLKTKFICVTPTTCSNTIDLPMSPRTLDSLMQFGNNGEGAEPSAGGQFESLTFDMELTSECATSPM
Method in brief: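 STAT3-luc U3A fibrosarcoma reporter cells seeded at 10⁴ cells/well overnight. Pretreated with peptide or vehicle (10 or 25 μM) for 24 h at 37 °C in DMEM + 10% FBS, then stimulated 6 h with OSM 10 ng/mL. Luciferase read by Bright-Glo luminescence. Controls: OSM alone and unstimulated cells.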

[3] = Stability in human HeLa cell lysate assessed as compound remaining at 150 uM measured after 1 hr by reverse-phase HPLC assay; assay type: ADME, subcellular; settings: read-out: Stabilty
Method in brief: (§1)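 Clarified lysate made from HeLa cells lysed on ice for 15 min in 50 mM Tris, 250 mM NaCl, 0.5% IGEPAL CA-630, pH 8.0. Peptide added at 150 μM and held at 37 °C. Peak area normalized to time zero.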

[4] = Stability in human HeLa cell lysate assessed as compound remaining at 150 uM measured after 24 hrs by reverse-phase HPLC assay; assay type: ADME, subcellular; settings: read-out: Stabilty
Method in brief: as §1

[5] = test system: MDA-MB-468; assay: Cytotoxicity against human MDA-MB-468 cells assessed as cell viability at 25 uM measured after 72 hrs by Celltiter-Glo assay; assay type: functional, cell-based
Method in brief: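 MDA-MB-468 breast cancer cells seeded at 3 × 10³ cells/well overnight, then given peptide or vehicle (10 or 25 μM) and kept at 37 °C for 72 h. Viability read by CellTiter-Glo luminescence.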

remaining at 1 h, 150 µM [3] | SMILES | Stabilty [1] | inhibition [2] | remaining at 24 h, 150 µM [4] | Activity [5]
– | CC(C)C[C@H](NC(=O)[C@H](Cc1ccc(C(F)(F)P(=O)(O)O)cc1)NC(=O)CNC(=O)CCNC(=O)CCNC(=O)CC[C@@H]1NC(=O)[C@@H](CCCNC(=N)N)NC(=O)[C@H](CCCNC(=N)N)NC(=O)[C@@H](CCCNC(=N)N)NC(=O)[C@H](CCCNC(=N)N)NC(=O)[C@H](Cc2ccc3ccccc3c2)NC(=O)[C@@H](Cc2ccccc2)NC(=O)[C@H](Cc2ccccc2)NC1=O)C(=O)N1CCC[C@H]1C(=O)N[C@@H](CCC(N)=O)C(=O)N[C@H](C(=O)N[C@H](C(N)=O)C(C)C)[C@@H](C)O (I: cyclo(F[dF][2Nal]R[dR]R[dR]E) / II: [βAla][βAla]G[F2Pmp]LPQTV-NH2; amide I:8-II:N) | Stable | inactive | – | –
< 20% | CC(C)C[C@H](NC(=O)[C@H](Cc1ccc(OP(=O)(O)O)cc1)NC(=O)CNC(=O)CCNC(=O)CCNC(=O)CC[C@@H]1NC(=O)[C@@H](CCCNC(=N)N)NC(=O)[C@H](CCCNC(=N)N)NC(=O)[C@@H](CCCNC(=N)N)NC(=O)[C@H](CCCNC(=N)N)NC(=O)[C@H](Cc2ccc3ccccc3c2)NC(=O)[C@@H](Cc2ccccc2)NC(=O)[C@H](Cc2ccccc2)NC1=O)C(=O)N1CCC[C@H]1C(=O)N[C@@H](CCC(N)=O)C(=O)N[C@H](C(=O)N[C@H](C(N)=O)C(C)C)[C@@H](C)O (I: cyclo([2Nal]R[dR]R[dR]EF[dF]) / II: [βAla][βAla]G[pY]LPQTV-NH2; amide I:6-II:N) | Unstable | inactive | – | –
– | CC(C)C[C@H](NC(=O)[C@H](Cc1ccc(C(F)(F)P(=O)(O)O)cc1)NC(=O)CNC(=O)CCNC(=O)CCNC(=O)CC[C@@H]1NC(=O)[C@@H](CCCNC(=N)N)NC(=O)[C@H](CCCNC(=N)N)NC(=O)[C@@H](CCCNC(=N)N)NC(=O)[C@H](CCCNC(=N)N)NC(=O)[C@H](Cc2ccc3ccccc3c2)NC(=O)[C@@H](Cc2ccccc2)NC(=O)[C@H](Cc2ccccc2)NC1=O)C(=O)N1CCC[C@H]1C(=O)N(C)[C@@H](CCC(N)=O)C(=O)N[C@H](C(=O)N[C@H](C(N)=O)C(C)C)[C@@H](C)O | – | inactive | 100% | inactive
